Results from different studies.
ALK C1156Y: ALK tyrosine kinase receptor (ALK, Homo sapiens, UniProt Q9UM73, C1156Y)
ALK: ALK tyrosine kinase receptor (ALK, Homo sapiens, UniProt Q9UM73)
ALK L1196M: ALK tyrosine kinase receptor (ALK, Homo sapiens, UniProt Q9UM73, L1196M)

SMILES | target | effect on | method | concentration | remaining binding [%]
Cc1cnn2ncc(-c3ccnc(N(C)C)n3)c2c1 | ALK C1156Y | binding |  | 1 µM | 100
O=C(c1ccc(Nc2ncc(Cl)c(-c3ccc(Cl)s3)n2)cc1)N1CCC(N2CCCC2)CC1 | ALK C1156Y | binding | competition with immobilised ligand | 1 µM | 38
O=C(Nc1c[nH]nc1C(=O)NC1CCNCC1)c1cc(F)cc(F)c1 | ALK | binding | competition with immobilised ligand | 1 µM | 91
C[C@@H]1CCN(c2nccc(-c3cnn4ncccc34)n2)C1 | ALK C1156Y | binding |  | 1 µM | 91
CO[C@@H](C)c1c(Nc2ccc([C@H](N(C)C(=O)C3CCS(=O)(=O)CC3)C(F)(F)F)cc2)cnc2cc(Cl)nn12 | ALK L1196M | cell-free assay | competition with immobilised ligand | 1 µM | 100
CN(C)c1ncc(F)c(-c2cnn3ncccc23)n1 | ALK C1156Y | binding |  | 1 µM | 80
Nc1ncc2c(n1)-c1c([nH]c3ccc(C#CC4CC4)cc13)CCCC2 | ALK C1156Y | binding | competition with immobilised ligand | 1 µM | 84
CN1CCN(c2ccc(Nc3nccc(-c4cccc([N+](=O)[O-])c4)n3)cc2C(F)(F)F)CC1 | ALK L1196M | binding |  | 10 µM | 76
O=C(NCC1CCOCC1)c1n[nH]cc1NC(=O)c1c(F)cccc1F | ALK C1156Y | binding | competition with immobilised ligand | 1 µM | 99
CCCCN(CCCC)C(=O)CN1C[C@H](c2cc(OC)c3c(c2)OCO3)[C@@H](C(=O)O)[C@@H]1CC(C)(C)CCC | ALK C1156Y | cell-free assay | competition with immobilised ligand | 1 µM | 100
CC(C)(C)c1ccc(-c2nc(CBr)nn2-c2cccc(O)c2)cc1 | ALK | cell-free assay | competition with immobilised ligand | 10 µM | 78
C[C@H](c1ccc(F)cc1)N(Cc1cccc(C(=O)O)c1)C(=O)c1cnc2ccccc2c1 | ALK L1196M | cell-free assay | competition with immobilised ligand | 1 µM | 76
COc1ccnn2ncc(-c3ccnc(N(C)C)n3)c12 | ALK | binding |  | 1 µM | 96
C[C@@H](c1ccc(-n2cnc3c(N)ncnc32)cc1)N1CCc2nn(C)c(Cc3ccccc3)c2C1=O | ALK L1196M | binding | competition with immobilised ligand | 0.1 µM | 60
C=CC(=O)N1CCC(C(=O)NCC(=O)N2CCN(c3nc(-c4cnc(N)nc4C(F)F)nc(N4CCOCC4)n3)CC2)CC1 | ALK C1156Y | binding | competition with immobilised ligand | 1 µM | 91
O=C(NCCCN1CCOCC1)c1ccc(Nc2nccc(-c3cc4ccccc4s3)n2)cc1 | ALK | binding | competition with immobilised ligand | 1 µM | 100
O=C(NCc1ncc(C(F)(F)F)cc1Cl)c1ccc2c(c1)C1(CCS(=O)(=O)CC1)[C@H](C1CC1)N2S(=O)(=O)c1ccc(F)cc1 | ALK C1156Y | cell-free assay | competition with immobilised ligand | 1 µM | 82
CNC(=O)[C@@H]1CC[C@@H](n2c(-c3ccc4cnccc4c3)nc3ccc(C(=O)NCc4cccc(C(N)=O)c4)cc32)C1 | ALK | binding | competition with immobilised ligand | 1 µM | 100
CN(C)c1nccc(-c2cnn3ncccc23)n1 | ALK | binding |  | 1 µM | 100

SMILES | target | effect on | method | concentration | remaining binding [%]
O=C(NCCCN1CCOCC1)c1ccc(Nc2ncc(Cl)c(-c3ccc(Cl)s3)n2)cc1 | ALK | binding | competition with immobilised ligand | 1 µM | 67
COc1cnc(Nc2cccc(S(N)(=O)=O)c2)nc1N1CCN(c2ccccc2)C(=O)C1 | ALK C1156Y | binding | competition with immobilised ligand | 1 µM | 96
CN1CCN(c2ccc(Nc3nccc(-c4ccccc4)n3)cc2C(F)(F)F)CC1 | ALK C1156Y | binding |  | 10 µM | 60
CC1CCCN1c1nccc(-c2cnn3ncccc23)n1 (stereo not shown) | ALK | binding |  | 1 µM | 69
COc1ncc2cc3ccccc3nc2c1C#N | ALK | cell-free assay | competition with immobilised ligand | 5 µM | 81
c1cncc(-c2cccc(Nc3nccc(NC4CCCCC4)n3)c2)c1 | ALK | binding | competition with immobilised ligand | 10 µM | 62
C[C@@H]1CN(c2ccc3ncc(-c4ccc5[nH]nc(C6CC6)c5c4)n3n2)C[C@H](C)O1 | ALK | binding | competition with immobilised ligand | 50 nM | 64
O=C(c1ccc(Nc2ncc(Cl)c(-c3cc4ccccc4s3)n2)cc1)N1CCC(N2CCCC2)CC1 | ALK C1156Y | binding | competition with immobilised ligand | 1 µM | 59
CN(C)c1nccc(-c2cnc3ncccn23)n1 | ALK C1156Y | binding |  | 1 µM | 82
FC(F)(F)Oc1cccc(-c2cnc3ccc(-c4ccncc4)nn23)c1 | ALK | cell-free assay | competition with immobilised ligand | 5 µM | 100
NS(=O)(=O)c1cc(NC(=O)Cc2ccccc2)ccc1Oc1cccc(Cl)c1 | ALK C1156Y | cell-free assay | competition with immobilised ligand | 1 µM | 88
O=C(c1ccc(Nc2nccc(-c3cc4ccccc4s3)n2)cc1)N1CCC(N2CCCC2)CC1 | ALK L1196M | binding | competition with immobilised ligand | 1 µM | 80
O=S(=O)(NC1CCC(c2cc(F)ccc2F)(S(=O)(=O)c2ccc(Cl)cc2)CC1)C(F)(F)F (stereo not shown) | ALK L1196M | cell-free assay | competition with immobilised ligand | 1 µM | 94
c1cnn2ncc(-c3ccnc(N4CCC45COC5)n3)c2c1 | ALK C1156Y | binding |  | 1 µM | 73
COc1ccc2c(c1)O[C@H](c1ccc(OC)c(OC)c1)C[C@@H]2NC(=O)C1(c2ccc3c(c2)OC(F)(F)O3)CC1 | ALK | cell-free assay | competition with immobilised ligand | 1 µM | 100
Cc1cnc(Nc2ccc(C(=O)N3CCC(N4CCCC4)CC3)cc2)nc1-c1cc2ccccc2s1 | ALK | binding | competition with immobilised ligand | 1 µM | 42
C[C@@H]1CN(c2cc(-c3nn(C)c4ccc(OC5(C)CC5)cc34)ncn2)C[C@H](C)O1 | ALK C1156Y | cell-free assay | competition with immobilised ligand | 1 µM | 82
COc1cnc(Nc2cccc(S(N)(=O)=O)c2)nc1N1CCN(c2ccccc2)CC1 | ALK C1156Y | binding | competition with immobilised ligand | 1 µM | 100
